Measurements from ChEMBL document CHEMBL1125427, “Synthesis of 3-(2-pyridylethyl)benzoxazolinone derivatives: potent analgesic and antiinflammatory compounds inhibiting prostaglandin E2” (1992).

What was measured:
Type in all cases: functional
Mus musculus [1] = test: Inhibitory activity against carrageenan induced paw edema in mice; set-up: concentration or dose not given beside the values
Mus musculus [2] = species: Mus musculus; test: Analgesic activity in mice; set-up: concentration or dose not given beside the values
Procedure, shortened: (§1)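 Female albino mice (22 ± 2 g, local breed), groups of eight, dosed orally at 100 mg/kg as a suspension in 5% gum arabic syrup. After 1 h, 3% acetic acid was given ip at 300 mg/kg. Stretches were counted over 10 min, starting 5 min after injection. Percent activity = |n − n'|/n × 100 against syrup-only controls (n = 6).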

Mus musculus [3] = test: The compound was evaluated for inhibition of edema induced by serotonin at 250 ug/mL
Procedure, shortened: (§2)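 Female albino mice (22 ± 2 g, local breed), six per group, housed in eights with free food and water, acclimatised at least 2 days. Compound given orally at 100 mg/kg; 60 min later 0.01 mL of the phlogistic agent (histamine or serotonin) injected subcutaneously into the right hind paw plantar surface. Paw edema measured with a dial thickness gauge; effect expressed as percent inhibition.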

Mus musculus [4] = test: The compound was evaluated for inhibition of edema induced by histamine at 10 mg/mL; procedure, shortened: as §2
Mus musculus [5] = test: The compound was evaluated for inhibition of edema induced by arachidonic acid at 1 mg/mL
Procedure, shortened: (§3)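 Mice, six per group, dosed orally at 100 mg/kg. After 60 min, 0.01 mL of phlogistic agent (arachidonic acid or bradykinin) was injected subcutaneously into the right hind paw plantar surface. Edema was measured by dial thickness gauge and the effect expressed as percent inhibition.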

Mus musculus [6] = test: The compound was evaluated for inhibition of edema induced by bradykinin at 100 ug/mL; procedure, shortened: as §3
Mus musculus [7] = species: Mus musculus; test: Analgesic activity in mice.; procedure, shortened: as §1
Mus musculus [8] = test: Inhibitory activity against carrageenan induced mouse paw edema in mice.
Mus musculus [9] = test: The compound was evaluated for inhibition of edema induced by serotonin at 250 micro g/mL; procedure, shortened: as §2
Mus musculus [10] = test: Gastric ulcerogenic activity at a dose of 10 mg/kg: 8 mice were considered for the test
Procedure, shortened: (§4)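 Mice fasted 24 h with water available. Compound in methyl cellulose vehicle given by oral gavage at 0.5 mL/100 g body weight. Animals were killed after 4 h and stomachs examined for lesions under a dissecting microscope. Read-out: ulcer incidence per group of 8 and lesion length (mm/mouse ± SE).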

Mus musculus [11] = test: Intestinal ulcerogenic activity at a dose of 10 mg/kg; 8 mice were considered for the test
Procedure, shortened: (§5)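 Fed animals were gavaged with compound on 3 consecutive days and killed 24 h after the last dose. Intestines were examined for ulcers. Read-out: ulcer incidence per group of 8 and lesion length (mm/mouse ± SE).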

Mus musculus [12] = test: Antiinflammatory activity against CPE in mice following peroral administration of 10 mg/kg; conditions: route oral
Procedure, shortened: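 Female albino mice (22 ± 2 g), six per group, dosed orally. After 60 min, 0.01 mL of 2% carrageenan was injected subcutaneously into the right hind paw plantar surface. Edema was read with a dial thickness gauge 3 h later. ED50 was given in mg/kg po with 95% confidence limits.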

Mus musculus [13] = test: The compound was evaluated for inhibition of edema induced by bradykinin at 100 micro g/mL; procedure, shortened: as §3
Mus musculus [14] = test: Intestinal ulcerogenic activity at a dose of 10 mg/kg; procedure, shortened: as §5
Mus musculus [15] = test: Gastric ulcerogenic activity at a dose of 10 mg/kg; procedure, shortened: as §4

| Structure (SMILES) | Inhibition (Mus musculus [1]) | Analgesic activity (Mus musculus [2]) | Inhibition (Mus musculus [3]) | Inhibition (Mus musculus [4]) | Inhibition (Mus musculus [5]) | Inhibition (Mus musculus [6]) | Analgesic activity (Mus musculus [7]) | Inhibition (Mus musculus [8]) | Inhibition (Mus musculus [9]) | Ulcer incidence (Mus musculus [10]) | Ulcer incidence (Mus musculus [11]) | ED50 (Mus musculus [12]) | Inhibition (Mus musculus [13]) | Lesion length (Mus musculus [14]) | Lesion length (Mus musculus [15]) |
| --- | --- | --- | --- | --- | --- | --- | --- | --- | --- | --- | --- | --- | --- | --- | --- |
| CC(=O)c1ccc2c(c1)oc(=O)n2CCc1ccccn1 | 5.6% | 48.74% | – | – | – | – | – | – | – | – | – | – | – | – | – |
| O=C(c1ccccc1Cl)c1cc2oc(=O)n(CCc3ccccn3)c2cc1Cl | 19.7% | 72.67% | 9% | 10% | 37% | 7.6% | – | – | – | – | – | – | – | – | – |
| O=C(c1ccccc1)c1ccc2c(c1)oc(=O)n2CCc1ccccn1 | 37.1% | 79.49% | 9.8% | 6% | 32% | 11% | – | – | – | – | – | – | – | – | – |
| O=C(c1ccc2c(c1)oc(=O)n2CCc1ccncc1)c1ccccc1Cl | 38.6% | 84.35% | 10% | 7.4% | 39% | 7% | – | – | – | – | – | – | – | – | – |
| O=C(c1ccccc1)c1ccc2c(c1)oc(=O)n2CCc1ccncc1 | 46.5% | 85.47% | 14.1% | 8.5% | 36.5% | 10% | – | – | – | – | – | – | – | – | – |
| COc1ccc(C(=O)c2ccc3c(c2)oc(=O)n3CCc2ccncc2)cc1 | 25.9% | 75.21% | 15% | 8% | 32% | 10% | – | – | – | – | – | – | – | – | – |
| CC(=O)Oc1ccccc1C(=O)O [ASPIRIN] | – | – | – | – | – | – | 58.26% | – | – | – | – | – | – | – | – |
| COc1ccc2c(c1)c(CC(=O)O)c(C)n2C(=O)c1ccc(Cl)cc1 [INDOMETHACIN] | – | – | – | 14.7% | 37% | – | – | 21.1% | 10.3% | 7 number/group | 8 number/group | 7.5 mg/kg | 13.4% | 0.4 mm mice-1 | 0.6 mm mice-1 |
